In brackets after ≈: the same amount, converted by molar mass. Activity calls are given as the source filed them. Where a SMILES comes first, the peptide text is derived from it. [ ]: non-standard residue; d: D form. NFurfurylGly = O=C(O)CNCc1ccco1; Gly(N(CH2)3NH2) = NCCCNCC(=O)O; Nphe = O=C(O)CNCc1ccccc1
Key:
[1] = Antifungal activity against Cryptococcus neoformans serotype A H99S assessed as inhibition of colony growth measured after 72 hrs by PrestoBlue staining based broth dilution method; type: functional; details: for MIC: Cryptococcus neoformans var. grubii H99S
Outline: (§1)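 Standard broth dilution of the synthesized, HPLC-purified peptoid against C. neoformans in a triplicate-sample format with 72 h incubation; MIC is the lowest concentration that inhibits growth.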

Mus musculus = species: Mus musculus; experiment: Cytotoxicity against mouse NIH/3T3 cells at 6.3 ug/ml measured after 48 hrs by MTT assay; type: toxicity, cell-based; details: nih3t3, 48 h
Outline: (§2)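 Cells were exposed to peptoid across 800 to 3.1 μg/mL. IC50 is defined as the concentration giving 50% growth inhibition. Cytotoxicity was also scored at 6.3 μg/mL within this range.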

[2] = Cytotoxicity against human HepG2 cells at 6.3 ug/ml measured after 48 hrs by MTT assay; type: toxicity, cell-based; details: hepg2, 48 h; outline: as §2
Cryptococcus neoformans [3] = experiment: Fungicidal activity against Cryptococcus neoformans serotype A H99S at =>6.3 ug/mL measured after 72 hrs by broth dilution method; type: functional; details: Cryptococcus neoformans var. grubii H99S
Outline: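 Broth MIC assay over a range of peptoid concentrations with 72 h incubation. Triplicate wells are pooled, washed with PBS to remove drug and spotted onto YPD agar. Fungicidal activity means no colony regrowth; recovery of colonies means fungistatic only.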

[4] = Antifungal activity against Cryptococcus neoformans serotype D ATCC 24067 after 72 hrs by PrestoBlue staining based broth dilution method; type: functional, Cryptococcus deneoformans; outline: as §1
Cryptococcus neoformans [5] = experiment: Antifungal activity against Cryptococcus neoformans serotype A clinical isolate B18 after 72 hrs by PrestoBlue staining based broth dilution method; type: functional; details: isolate B18, 72 h
Outline: (§3)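 Standard broth dilution MIC assay run in triplicate samples with 72 h incubation. The MIC is the lowest concentration inhibiting growth. An IC50 (50% inhibitory concentration) is also derived from the same assay.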

Cryptococcus neoformans [6] = experiment: Antifungal activity against Cryptococcus neoformans serotype A clinical isolate B24 after 72 hrs by PrestoBlue staining based broth dilution method; type: functional; details: isolate B24, 72 h; outline: as §3
[7] = Antifungal activity against Cryptococcus neoformans serotype D clinical isolate AD 12-27 after 72 hrs by PrestoBlue staining based broth dilution method; type: functional, Cryptococcus deneoformans; outline: as §3
[8] = Antifungal activity against Cryptococcus neoformans serotype D clinical isolate AD 12-30 after 72 hrs by PrestoBlue staining based broth dilution method; type: functional, Cryptococcus deneoformans; outline: as §3
[9] = Cytotoxicity against mouse NIH/3T3 cells measured after 48 hrs by MTT assay; type: toxicity, NIH3T3; outline: as §2
[10] = Cytotoxicity against human HepG2 cells measured after 48 hrs by MTT assay; type: toxicity, cell-based; outline: as §2
[11] = Cytotoxicity against human HPL1A cells measured after 48 hrs by MTT assay; type: toxicity, cell-based; outline: as §2
[12] = Cytotoxicity against human erythrocytes assessed as hemolysis measured after 1 hr by spectrophotometric method; type: toxicity, cell-based; details: erythrocyte
Outline: (§4)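 Human erythrocytes were exposed to peptoid across 800 to 3.1 μg/mL. HC10 is defined as the concentration lysing 10% of erythrocytes. Lysis was also scored at 6.3 μg/mL.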

[13] = Selectivity index, ratio of IC50 for mouse NIH/3T3 cells to MIC for Cryptococcus neoformans serotype A H99S
Outline: (§5)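 Mammalian toxicity tested at 800 to 3.1 μg/mL. IC50 (50% growth inhibition) was measured in NIH/3T3, HepG2 and HPL1A cells, and HC10 (10% lysis) in human erythrocytes. Each value was divided by the broth-dilution MIC against H99S.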

[14] = Selectivity index, ratio of IC50 for human HepG2 cells to MIC for Cryptococcus neoformans serotype A H99S; outline: as §5
[15] = Selectivity index, ratio of IC50 for human HPL1A cells to MIC for Cryptococcus neoformans serotype A H99S; outline: as §5
[16] = Selectivity index, ratio of HC10 for human erythrocytes to MIC for Cryptococcus neoformans serotype A H99S; outline: as §5
[17] = Metabolic stability in human serum assessed as compound degradation at 0.1 mg/mL measured after 48 hrs by RP-HPLC analysis; type: ADME
[18] = Cytotoxicity against human HPL1A cells at 6.3 ug/ml measured after 48 hrs by MTT assay; type: toxicity, cell-based; outline: as §2
[19] = Hemolytic activity against human erythrocytes at 6.3 ug/ml measured after 1 hr by spectrophotometric method; type: cell-based; details: erythrocyte; outline: as §4

NCCCN(CC(=O)N(CC(=O)N(CC(N)=O)Cc1ccco1)Cc1ccccc1)C(=O)CN(Cc1ccccc1)C(=O)CNCc1ccccc1 (H-[Nphe][Nphe][Gly(N(CH2)3NH2)][Nphe][NFurfurylGly]-NH2)
MIC [1]: > 200 µg/mL

CCCCCCCCCCCCCNCC(=O)N(CCCCN)CC(=O)N(CC(N)=O)Cc1ccco1
IC50 [1]: 0.68 µg/mL (≈ 1.3 µM)
MIC [1]: 6.3 µg/mL (≈ 12.1 µM)
Activity (Mus musculus): Non-Toxic
Activity [2]: Non-Toxic
Activity (Cryptococcus neoformans [3]): Active
IC50 [4]: 3.9 µg/mL (≈ 7.47 µM)
MIC ([4]; Cryptococcus deneoformans): 6.3 µg/mL (≈ 12.1 µM)
IC50 (Cryptococcus neoformans [5]): 12.2 µg/mL (≈ 23.4 µM)
MIC (Cryptococcus neoformans [5]): 25 µg/mL (≈ 47.9 µM)
IC50 (Cryptococcus neoformans [6]): 10.7 µg/mL (≈ 20.5 µM)
MIC (Cryptococcus neoformans [6]): 12.5 µg/mL (≈ 24 µM)
IC50 [7]: 4 µg/mL (≈ 7.67 µM)
MIC ([7]; Cryptococcus deneoformans): 25 µg/mL (≈ 47.9 µM)
IC50 [8]: 6.9 µg/mL (≈ 13.2 µM)
MIC ([8]; Cryptococcus deneoformans): 25 µg/mL (≈ 47.9 µM)
IC50 at 48 h [9]: 48.6 to 50.3 µg/mL (≈ 93.1 to 96.4 µM)
IC50 at 48 h [10]: 43.6 to 56.2 µg/mL (≈ 83.6 to 108 µM)
IC50 at 48 h [11]: 36.3 µg/mL (≈ 69.6 µM)
HC10 [12]: 68.7 µg/mL
Selectivity Index [13]: 8
Selectivity Index [14]: 9
Selectivity Index [15]: 6
Selectivity Index [16]: 11
Stability [17]: Stable
Activity [18]: Non-Toxic
Activity [19]: Non-Toxic

Source: ChEMBL document CHEMBL3864187, “Discovery and Characterization of a Peptoid with Antifungal Activity against Cryptococcus neoformans” (ACS Med Chem Lett, 2016)
